Experimental data as given in BindingDB's records for doi:10.1016/s0960-894x(03)00042-8 (Merck Frosst Centre For Therapeutic Research, 2003).

Molecular target: Prostaglandin E2 receptor EP4 subtype (Homo sapiens, UniProt P35408)
Test: Binding affinity towards EP4 receptor expressed in HEK293 ebna cells recombinantly expressing the corresponding human prostanoid cDNAs
In short: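 Competition binding used membrane preparations, not intact cells, from HEK293ebna cells expressing each recombinant human prostanoid receptor cDNA.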

Prostaglandin E2 receptor EP4 subtype, sequence (P35408 whole entry): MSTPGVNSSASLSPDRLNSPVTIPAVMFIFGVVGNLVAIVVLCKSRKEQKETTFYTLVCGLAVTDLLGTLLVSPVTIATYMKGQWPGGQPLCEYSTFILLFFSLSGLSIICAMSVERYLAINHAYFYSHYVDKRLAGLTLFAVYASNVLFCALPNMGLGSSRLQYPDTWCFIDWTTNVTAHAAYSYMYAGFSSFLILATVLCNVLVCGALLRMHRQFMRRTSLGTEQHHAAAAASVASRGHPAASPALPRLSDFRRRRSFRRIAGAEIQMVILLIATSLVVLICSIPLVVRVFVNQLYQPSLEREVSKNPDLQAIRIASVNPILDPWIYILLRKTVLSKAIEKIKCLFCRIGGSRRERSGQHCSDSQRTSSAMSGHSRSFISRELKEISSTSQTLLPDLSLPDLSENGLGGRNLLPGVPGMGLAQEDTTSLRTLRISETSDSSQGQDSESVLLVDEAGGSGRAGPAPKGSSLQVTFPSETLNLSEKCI

- Ki: 2.5 nM
SMILES: O=C1CC[C@H](/C=C/[C@H](O)Cc2ccccc2)N1CCCCCCc1nnn[nH]1
